Experimental data from ChEMBL document CHEMBL1152768, “4-Benzyloxy-gamma-sultone derivatives: discovery of a novel family of non-nucleoside inhibitors of human cytomegalovirus and varicella zoster virus” (J Med Chem, 2009).

tested on: Human betaherpesvirus 5; assay: Antiviral activity against HCMV Davis infected in human HEL cells assessed inhibition of virus-induced cytopathicity after 7 days postinfection; type: functional, organism-based; details: Human betaherpesvirus 5, Davis, 168 h
Outline: (§1)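 HEL fibroblasts were infected at 100 PFU. After 2 h, residual virus was removed and medium with test compound was added at several concentrations, in duplicate. Cells were incubated 7 days at 37 °C, fixed with ethanol and stained with Giemsa.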

`CCC1(Cc2ccccc2)OS(=O)(=O)C=C1OCc1ccccc1Cl` (racemic) and `CCC1(Cc2ccccc2)OS(=O)(=O)C=C1OCc1cccc(Cl)c1` (racemic) cannot be ordered by EC50: over 4 µM for the first, 8 µM for the second.

Compared with `CCC1(Cc2ccccc2)OS(=O)(=O)C=C1OCc1ccc([N+](=O)[O-])cc1` (racemic), `CCC1(Cc2ccccc2)OS(=O)(=O)C=C1OCc1ccc(Br)cc1` (racemic) is lower in EC50: over 80 µM for the first, 6 µM for the second. The second is the more potent here.

Going from `CCC1(Cc2ccccc2)OS(=O)(=O)C=C1OS(=O)(=O)c1ccc(C)cc1` (racemic) to `CCC1(Cc2ccccc2)OS(=O)(=O)C=C1OCc1ccc(C(F)(F)F)cc1` (racemic), the EC50 falls from over 80 µM to 8 µM.

`CCC1(Cc2ccccc2)OS(=O)(=O)C=C1OCCCCc1ccccc1` (racemic) and `CCC1(Cc2ccccc2)OS(=O)(=O)C=C1OCCCCCCc1ccccc1` (racemic) are within 1.5-fold of each other in EC50: 7.8 µM for the first, 6.4 µM for the second.

First: CCC1(Cc2ccccc2)OS(=O)(=O)C=C1OCc1ccc(Cl)c(Cl)c1 (racemic)
Second: CCC1(Cc2ccccc2)OS(=O)(=O)C=C1OC(=O)c1ccccc1 (racemic)
The EC50 of the first is 25-fold lower: 7.2 µM for the first, 179 µM for the second. The first is the more potent here.

tested on: Human betaherpesvirus 5; assay: Antiviral activity against HCMV AD169 infected in human HEL cells assessed inhibition of virus-induced cytopathicity after 7 days postinfection; type: functional, organism-based; details: Human betaherpesvirus 5, AD169, HEL, 168 h; outline: as §1

`CCC1(Cc2ccccc2)OS(=O)(=O)C=C1OCc1ccccc1Cl` (racemic) and `CCC1(Cc2ccccc2)OS(=O)(=O)C=C1OCc1cccc(Cl)c1` (racemic) cannot be ordered by EC50: over 4 µM for the first, over 16 µM for the second.

Compared with `CCC1(Cc2ccccc2)OS(=O)(=O)C=C1OCc1ccc([N+](=O)[O-])cc1` (racemic), `CCC1(Cc2ccccc2)OS(=O)(=O)C=C1OCc1ccc(Br)cc1` (racemic) is lower in EC50: over 400 µM for the first, 10 µM for the second.

First: CCC1(Cc2ccccc2)OS(=O)(=O)C=C1OS(=O)(=O)c1ccc(C)cc1 (racemic)
Second: CCC1(Cc2ccccc2)OS(=O)(=O)C=C1OCc1ccc(C(F)(F)F)cc1 (racemic)
The EC50 of the first is higher: over 80 µM for the first, 12 µM for the second. The second is the more potent here.

First: CCC1(Cc2ccccc2)OS(=O)(=O)C=C1OCCCCc1ccccc1 (racemic)
Second: CCC1(Cc2ccccc2)OS(=O)(=O)C=C1OCCCCCCc1ccccc1 (racemic)
The EC50 of the first is higher: over 3.2 µM for the first, under 3.2 µM for the second.

First: CCC1(Cc2ccccc2)OS(=O)(=O)C=C1OCc1ccc(Cl)c(Cl)c1 (racemic)
Second: CCC1(Cc2ccccc2)OS(=O)(=O)C=C1OC(=O)c1ccccc1 (racemic)
The EC50 of the first is lower: 6.5 µM for the first, over 400 µM for the second. The first is the more potent here.

tested on: Human alphaherpesvirus 3; assay: Antiviral activity against thymidine kinase expressing Varicella zoster virus Oka infected in human HEL cells assessed reduction in viral plaque formation; type: functional, organism-based; details: Human alphaherpesvirus 3, Oka
Outline: (§2)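 Confluent HEL cell monolayers were inoculated with VZV at 20 PFU per well. Residual virus was removed after 2 h, and compound was added at varying concentrations, in duplicate.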

`CCC1(Cc2ccccc2)OS(=O)(=O)C=C1OCc1ccccc1Cl` (racemic) and `CCC1(Cc2ccccc2)OS(=O)(=O)C=C1OCc1cccc(Cl)c1` (racemic) are within 1.5-fold of each other in EC50: 8.7 µM for the first, 7.3 µM for the second.

Compared with `CCC1(Cc2ccccc2)OS(=O)(=O)C=C1OCc1ccc([N+](=O)[O-])cc1` (racemic), `CCC1(Cc2ccccc2)OS(=O)(=O)C=C1OCc1ccc(Br)cc1` (racemic) is 9.6-fold lower in EC50: 80 µM for the first, 8.3 µM for the second. The second is the more potent here.

First: CCC1(Cc2ccccc2)OS(=O)(=O)C=C1OS(=O)(=O)c1ccc(C)cc1 (racemic)
Second: CCC1(Cc2ccccc2)OS(=O)(=O)C=C1OCc1ccc(C(F)(F)F)cc1 (racemic)
The EC50 of the first is higher: over 80 µM for the first, 7.7 µM for the second.

`CCC1(Cc2ccccc2)OS(=O)(=O)C=C1OCCCCc1ccccc1` (racemic) and `CCC1(Cc2ccccc2)OS(=O)(=O)C=C1OCCCCCCc1ccccc1` (racemic) are within 1.5-fold of each other in EC50: 6.2 µM for the first, 8.7 µM for the second.

`CCC1(Cc2ccccc2)OS(=O)(=O)C=C1OCc1ccc(Cl)c(Cl)c1` (racemic) and `CCC1(Cc2ccccc2)OS(=O)(=O)C=C1OC(=O)c1ccccc1` (racemic) cannot be ordered by EC50: over 3.2 µM for the first, over 400 µM for the second.

Compound `Nc1nc2c(ncn2COCCO)c(=O)[nH]1` [ACYCLOVIR] has an EC50 of 1.1 µM.

tested on: Human alphaherpesvirus 3; assay: Antiviral activity against thymidine kinase deficient Varicella zoster virus 07/1 infected in human HEL cells assessed reduction in viral plaque formation; type: functional, organism-based; details: Human alphaherpesvirus 3, HEL; outline: as §2

`CCC1(Cc2ccccc2)OS(=O)(=O)C=C1OCc1ccccc1Cl` (racemic) and `CCC1(Cc2ccccc2)OS(=O)(=O)C=C1OCc1cccc(Cl)c1` (racemic) are within 1.5-fold of each other in EC50: 10 µM for the first, 6.7 µM for the second.

Compared with `CCC1(Cc2ccccc2)OS(=O)(=O)C=C1OCc1ccc([N+](=O)[O-])cc1` (racemic), `CCC1(Cc2ccccc2)OS(=O)(=O)C=C1OCc1ccc(Br)cc1` (racemic) is 8.6-fold lower in EC50: 54 µM for the first, 6.3 µM for the second.

Compared with `CCC1(Cc2ccccc2)OS(=O)(=O)C=C1OS(=O)(=O)c1ccc(C)cc1` (racemic), `CCC1(Cc2ccccc2)OS(=O)(=O)C=C1OCc1ccc(C(F)(F)F)cc1` (racemic) is lower in EC50: over 80 µM for the first, 6.7 µM for the second.

First: CCC1(Cc2ccccc2)OS(=O)(=O)C=C1OCCCCc1ccccc1 (racemic)
Second: CCC1(Cc2ccccc2)OS(=O)(=O)C=C1OCCCCCCc1ccccc1 (racemic)
The EC50 of the first is higher: over 20 µM for the first, 8.4 µM for the second. The second is the more potent here.

`CCC1(Cc2ccccc2)OS(=O)(=O)C=C1OCc1ccc(Cl)c(Cl)c1` (racemic) and `CCC1(Cc2ccccc2)OS(=O)(=O)C=C1OC(=O)c1ccccc1` (racemic) cannot be ordered by EC50: over 3.2 µM for the first, over 400 µM for the second.

`Nc1nc2c(ncn2COCCO)c(=O)[nH]1` [ACYCLOVIR] gave an EC50 of 72 µM.

tested on: not listed separately; assay: Cytotoxicity against human HEL cells assessed as morphological alteration after 3 days; type: cell-based; details: not given
Outline: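 HEL cultures were examined under the microscope. MCC was recorded as the compound concentration causing a microscopically detectable alteration of normal cell morphology.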

`CCC1(Cc2ccccc2)OS(=O)(=O)C=C1OCc1ccccc1Cl` (racemic) and `CCC1(Cc2ccccc2)OS(=O)(=O)C=C1OCc1cccc(Cl)c1` (racemic) cannot be ordered by MCC at 72 h: at least 20 µM for the first, at least 20 µM for the second.

`CCC1(Cc2ccccc2)OS(=O)(=O)C=C1OCc1ccc([N+](=O)[O-])cc1` (racemic) and `CCC1(Cc2ccccc2)OS(=O)(=O)C=C1OCc1ccc(Br)cc1` (racemic) cannot be ordered by MCC at 72 h: at least 80 µM for the first, 80 µM for the second.

`CCC1(Cc2ccccc2)OS(=O)(=O)C=C1OS(=O)(=O)c1ccc(C)cc1` (racemic) and `CCC1(Cc2ccccc2)OS(=O)(=O)C=C1OCc1ccc(C(F)(F)F)cc1` (racemic) cannot be ordered by MCC at 72 h: 400 µM for the first, at least 16 µM for the second.

`CCC1(Cc2ccccc2)OS(=O)(=O)C=C1OCCCCc1ccccc1` (racemic) and `CCC1(Cc2ccccc2)OS(=O)(=O)C=C1OCCCCCCc1ccccc1` (racemic) cannot be ordered by MCC at 72 h: at least 20 µM for the first, at least 20 µM for the second.

`CCC1(Cc2ccccc2)OS(=O)(=O)C=C1OCc1ccc(Cl)c(Cl)c1` (racemic) and `CCC1(Cc2ccccc2)OS(=O)(=O)C=C1OC(=O)c1ccccc1` (racemic) cannot be ordered by MCC at 72 h: at least 20 µM for the first, over 400 µM for the second.

In the case of `Nc1nc2c(ncn2COCCO)c(=O)[nH]1` [ACYCLOVIR], the MCC at 72 h is reported as over 200 µM.

tested on: not listed separately; assay: Cytotoxicity against human HEL cells assessed as reduction of growth after 3 days; type: cell-based; details: not given
Outline: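 HEL cells were seeded at 5 × 10³ cells/well and grown 24 h before compound was added at different concentrations. After 3 days at 37 °C, cells were counted with a Coulter counter. CC50, the concentration halving growth relative to untreated controls, was read from plots of cell number (% of control) against concentration.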

`CCC1(Cc2ccccc2)OS(=O)(=O)C=C1OCc1ccccc1Cl` (racemic) and `CCC1(Cc2ccccc2)OS(=O)(=O)C=C1OCc1cccc(Cl)c1` (racemic) are within 1.5-fold of each other in CC50 at 72 h: 38 µM for the first, 50 µM for the second.

`CCC1(Cc2ccccc2)OS(=O)(=O)C=C1OCc1ccc([N+](=O)[O-])cc1` (racemic) and `CCC1(Cc2ccccc2)OS(=O)(=O)C=C1OCc1ccc(Br)cc1` (racemic) cannot be ordered by CC50 at 72 h: under 200 µM for the first, 171 µM for the second.

`CCC1(Cc2ccccc2)OS(=O)(=O)C=C1OS(=O)(=O)c1ccc(C)cc1` (racemic) and `CCC1(Cc2ccccc2)OS(=O)(=O)C=C1OCc1ccc(C(F)(F)F)cc1` (racemic) are within 1.5-fold of each other in CC50 at 72 h: 109 µM for the first, 99 µM for the second.

`CCC1(Cc2ccccc2)OS(=O)(=O)C=C1OCCCCc1ccccc1` (racemic) and `CCC1(Cc2ccccc2)OS(=O)(=O)C=C1OCCCCCCc1ccccc1` (racemic) cannot be ordered by CC50 at 72 h: 99 µM for the first, under 200 µM for the second.

Compared with `CCC1(Cc2ccccc2)OS(=O)(=O)C=C1OCc1ccc(Cl)c(Cl)c1` (racemic), `CCC1(Cc2ccccc2)OS(=O)(=O)C=C1OC(=O)c1ccccc1` (racemic) is higher in CC50 at 72 h: 36.7 µM for the first, over 200 µM for the second.

Work on `Nc1nc2c(ncn2COCCO)c(=O)[nH]1` [ACYCLOVIR] yielded a CC50 at 72 h of 733 µM.

tested on: Human alphaherpesvirus 3; assay: Antiviral activity against Varicella zoster virus YS infected in human HEL cells assessed reduction in viral plaque formation; type: functional, organism-based; details: Human alphaherpesvirus 3, YS

With `CCC1(Cc2ccccc2)OS(=O)(=O)C=C1OCc1ccccc1Cl` (racemic) the EC50 was over 5 µM.

tested on: Human betaherpesvirus 5; assay: Antiviral activity against wild type HCMV AD169 infected in HEL cells assessed as inhibition of virus-induced cytopathicity; type: functional, organism-based; details: Human betaherpesvirus 5, AD169, HEL
Outline: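 HEL fibroblast cultures infected at 100 PFU input. After 2 h, residual virus was removed and compound-containing medium was added at varying concentrations, in duplicate. Cells were incubated 7 days at 37 °C, ethanol-fixed and Giemsa-stained, and cytopathicity was scored microscopically.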

Compound `Nc1nc2c(ncn2COCCO)c(=O)[nH]1` [ACYCLOVIR] has an EC50 of 15 µM.
